Assay [1] concerns the target Insulin-like growth factor 1 receptor (Homo sapiens) (UniProt P08069). Put plainly: Inhibition of IGF1R assessed as remaining activity at 0.1 uM by radiolabeled kinase assay relative to control.
The test system of assay [2] is K562. Put plainly: Antiproliferative activity against human K562 cells after 72 hrs by CellTiter-Glo assay. Conditions: K562, 72 h. It is filed as functional, cell-based. A digest of the protocol: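 K562 leukemia cells exposed to increasing concentrations for 72 h; growth and viability read by CellTiter-Glo luminescence.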
A general note: In ATP-based viability assays light output follows the ATP content of the culture.

The target of assay [3] is Death-associated protein kinase 1 (Homo sapiens) (UniProt P53355). Put plainly: Inhibition of DAPK1 assessed as remaining activity at 0.1 uM by radiolabeled kinase assay relative to control.
Assay [4] has as its target Calcium/calmodulin-dependent protein kinase type II subunit beta (Homo sapiens) (UniProt Q13554). Put plainly: Inhibition of CAMK2b assessed as remaining activity at 0.1 uM by radiolabeled kinase assay relative to control.
Assay [5] addresses High affinity nerve growth factor receptor (Homo sapiens) (UniProt P04629). Put plainly: Inhibition of TRKA assessed as remaining activity at 0.1 uM by radiolabeled kinase assay relative to control.
For assay [6], the species on record is Homo sapiens. Put plainly: Inhibition of human recombinant NAE assessed as inhibition of NEDD8-UbcH12 complex formation at 0.001 to 10 uM after 1.5 hrs by Western blot analysis. A digest of the protocol:
(§1)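 Cell-free gel assay. Purified human recombinant E1 incubated with its matching Ub/Ubl and E2 in 50 mM HEPES pH 7.4, 5 mM MgCl2, 1–20 μM ATP. Inhibitor at 0, 0.001, 0.01, 0.1, 1 or 10 μM, 1.5 h at room temperature. Products resolved by SDS-PAGE, immunoblotted and detected by ECL; densitometry used for semiquantitation.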
On the technique in general: In western blotting, separated proteins are transferred to a membrane and probed.

The target in assay [7] is T1, NEDD8-activating enzyme E1 regulatory subunit (Homo sapiens) (UniProt Q13564).
T1 sequence (whole entry): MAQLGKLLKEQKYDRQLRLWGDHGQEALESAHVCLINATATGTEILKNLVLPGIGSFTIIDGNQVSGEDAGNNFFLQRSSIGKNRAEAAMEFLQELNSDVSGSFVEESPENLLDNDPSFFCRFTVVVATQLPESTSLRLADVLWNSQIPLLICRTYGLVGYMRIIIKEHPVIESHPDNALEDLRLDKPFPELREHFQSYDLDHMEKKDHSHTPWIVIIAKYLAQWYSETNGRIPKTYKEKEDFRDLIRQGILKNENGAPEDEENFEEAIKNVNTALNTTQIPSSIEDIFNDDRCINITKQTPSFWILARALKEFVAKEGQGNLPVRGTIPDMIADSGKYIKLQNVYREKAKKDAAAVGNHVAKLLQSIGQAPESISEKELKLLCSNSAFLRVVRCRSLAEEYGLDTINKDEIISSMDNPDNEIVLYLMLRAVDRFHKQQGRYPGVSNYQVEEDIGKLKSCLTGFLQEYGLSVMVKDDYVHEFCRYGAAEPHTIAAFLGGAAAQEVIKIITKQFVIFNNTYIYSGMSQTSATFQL
Put plainly: Inhibition of APPBP1-mediated NEDD8 activation at […] after 1.5 hrs by Western blot analysis.

The species named for assay [8] is Homo sapiens. Put plainly: Inhibition of human recombinant NAE assessed as inhibition of NEDD8-UbcH12 complex formation at 1 nM after 1.5 hrs by Western blot analysis. In outline:
as §1

The species entered for assay [9] is Homo sapiens. Put plainly: Inhibition of human recombinant UAE assessed as inhibition of UbcH6-Ub complex formation at 0.001 to 10 uM after 1.5 hrs by Western blot analysis. In outline: as §1
In assay [10] the target is Ubiquitin-like modifier-activating enzyme 5 (Homo sapiens) (UniProt Q9GZZ9). Put plainly: Inhibition of human recombinant UBA5 assessed as inhibition of […]-UFM1 complex formation at 10 uM after 1.5 hrs by Western blot analysis. In outline: as §1
Assay [11] has as its target Cyclin-dependent kinase 1/cyclin B1 (Homo sapiens) (UniProt P06493+P14635). Put plainly: Inhibition of CDK1/cyclin B assessed as remaining activity at 0.1 uM by radiolabeled kinase assay relative to control. It is filed as protein-complex assay.
Assay [12] relates to K562. Put plainly: Inhibition of NAE in human K562 cells assessed as inhibition of NEDD8-cullin complex formation at 1 to 1000 nM after 24 hrs by immunoblotting. It is filed as cell-based. A digest of the protocol:
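K562 cells treated with increasing concentrations for 24 h, then harvested. Total cellular protein isolated and NEDD8–cullin conjugates detected by immunoblotting.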

The target of assay [13] is Tyrosine-protein kinase ABL1 (Homo sapiens) (UniProt P00519). Put plainly: Inhibition of ABL assessed as remaining activity at 0.1 uM by radiolabeled kinase assay relative to control.
For assay [14], the target named is Epidermal growth factor receptor (Homo sapiens) (UniProt P00533). Put plainly: Inhibition of EGFR assessed as remaining activity at 0.1 uM by radiolabeled kinase assay relative to control.
Assay [15] has as its target Tyrosine-protein kinase JAK1 (Homo sapiens) (UniProt P23458). Put plainly: Inhibition of JAK1 assessed as remaining activity at 0.1 uM by radiolabeled kinase assay relative to control.
The target of assay [16] is Dual specificity mitogen-activated protein kinase kinase 1 (Homo sapiens) (UniProt Q02750). Put plainly: Inhibition of MEK1 assessed as remaining activity at 0.1 uM by radiolabeled kinase assay relative to control.
Assay [17] in a line: Inhibition of human recombinant NAE assessed as inhibition of NEDD8-UbcH12 complex formation after 1.5 hrs by Western blot analysis. A digest of the protocol: as §1
For assay [18], the target named is SUMO-activating enzyme (Homo sapiens) (UniProt Q9UBE0+Q9UBT2). Put plainly: Inhibition of human recombinant SAE1/2 assessed as inhibition of SUMO1-UbcH9 complex formation at 0.001 to 10 uM after 1.5 hrs by Western blot analysis. The format is protein-complex assay. In outline: as §1

Activity calls are given as the source filed them. The rule behind the calls is not given here. Some results are limits rather than exact numbers.

Chain of Dual specificity mitogen-activated protein kinase kinase 1 (Homo sapiens) (Q02750 whole entry): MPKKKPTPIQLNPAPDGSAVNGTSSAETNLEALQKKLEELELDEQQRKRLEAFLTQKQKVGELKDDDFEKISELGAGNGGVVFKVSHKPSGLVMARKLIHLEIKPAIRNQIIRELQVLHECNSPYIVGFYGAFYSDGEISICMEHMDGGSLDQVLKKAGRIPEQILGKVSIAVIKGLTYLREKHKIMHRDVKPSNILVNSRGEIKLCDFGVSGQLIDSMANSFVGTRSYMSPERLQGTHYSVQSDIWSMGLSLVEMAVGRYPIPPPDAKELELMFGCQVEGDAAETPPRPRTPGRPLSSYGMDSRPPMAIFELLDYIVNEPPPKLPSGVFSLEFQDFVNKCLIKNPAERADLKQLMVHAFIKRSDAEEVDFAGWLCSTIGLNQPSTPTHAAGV
Chain of Ubiquitin-like modifier-activating enzyme 5 (Homo sapiens) (Q9GZZ9 whole entry): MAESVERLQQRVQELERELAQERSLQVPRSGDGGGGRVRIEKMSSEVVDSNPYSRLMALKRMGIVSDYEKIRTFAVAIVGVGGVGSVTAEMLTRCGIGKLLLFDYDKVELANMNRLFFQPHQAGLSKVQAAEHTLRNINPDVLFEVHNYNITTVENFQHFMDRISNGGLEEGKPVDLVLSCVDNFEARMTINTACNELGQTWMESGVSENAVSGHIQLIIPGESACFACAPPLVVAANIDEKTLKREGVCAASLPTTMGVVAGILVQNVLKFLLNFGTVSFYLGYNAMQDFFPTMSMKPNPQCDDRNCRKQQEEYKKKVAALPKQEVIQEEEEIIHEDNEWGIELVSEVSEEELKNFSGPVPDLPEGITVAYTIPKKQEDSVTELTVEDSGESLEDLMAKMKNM
Chain of High affinity nerve growth factor receptor (Homo sapiens) (P04629 33-796 limits assumed): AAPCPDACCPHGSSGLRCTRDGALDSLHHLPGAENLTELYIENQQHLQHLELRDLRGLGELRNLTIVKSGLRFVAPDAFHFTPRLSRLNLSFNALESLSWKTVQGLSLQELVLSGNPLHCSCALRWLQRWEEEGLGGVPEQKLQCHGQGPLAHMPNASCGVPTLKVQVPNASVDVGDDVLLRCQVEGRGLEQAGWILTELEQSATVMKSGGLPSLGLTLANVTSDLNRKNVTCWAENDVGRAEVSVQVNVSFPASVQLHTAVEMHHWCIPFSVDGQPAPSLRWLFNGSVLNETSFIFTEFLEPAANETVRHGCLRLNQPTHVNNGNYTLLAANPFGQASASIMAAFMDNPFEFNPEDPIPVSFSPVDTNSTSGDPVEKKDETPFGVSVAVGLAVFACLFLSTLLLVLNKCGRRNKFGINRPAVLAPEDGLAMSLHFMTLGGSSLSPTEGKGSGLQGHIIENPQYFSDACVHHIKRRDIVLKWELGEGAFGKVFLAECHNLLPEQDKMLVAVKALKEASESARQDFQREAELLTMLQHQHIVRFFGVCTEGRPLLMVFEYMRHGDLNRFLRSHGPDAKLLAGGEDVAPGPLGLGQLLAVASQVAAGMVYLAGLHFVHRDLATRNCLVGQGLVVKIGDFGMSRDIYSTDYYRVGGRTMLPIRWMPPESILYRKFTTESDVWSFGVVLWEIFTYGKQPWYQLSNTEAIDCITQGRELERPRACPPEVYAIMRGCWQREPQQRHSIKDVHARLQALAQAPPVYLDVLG
Chain of Calcium/calmodulin-dependent protein kinase type II subunit beta (Homo sapiens) (Q13554 whole entry): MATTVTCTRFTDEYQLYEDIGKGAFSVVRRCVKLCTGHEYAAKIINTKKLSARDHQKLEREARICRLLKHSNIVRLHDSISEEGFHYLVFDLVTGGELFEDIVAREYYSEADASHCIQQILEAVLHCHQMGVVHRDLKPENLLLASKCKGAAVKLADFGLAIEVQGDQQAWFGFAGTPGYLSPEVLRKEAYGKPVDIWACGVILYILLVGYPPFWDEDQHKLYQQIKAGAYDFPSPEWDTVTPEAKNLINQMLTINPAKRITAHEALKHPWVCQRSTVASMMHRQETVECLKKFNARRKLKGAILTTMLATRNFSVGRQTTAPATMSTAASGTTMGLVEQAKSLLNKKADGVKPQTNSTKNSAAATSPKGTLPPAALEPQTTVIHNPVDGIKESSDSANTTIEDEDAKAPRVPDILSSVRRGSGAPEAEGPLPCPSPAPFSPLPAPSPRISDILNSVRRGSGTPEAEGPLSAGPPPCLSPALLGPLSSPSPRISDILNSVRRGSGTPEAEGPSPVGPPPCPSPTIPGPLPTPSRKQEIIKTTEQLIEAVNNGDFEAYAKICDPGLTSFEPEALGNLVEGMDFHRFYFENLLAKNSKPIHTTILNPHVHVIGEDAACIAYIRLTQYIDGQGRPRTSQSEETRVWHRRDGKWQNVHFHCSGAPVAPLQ
Chain of Death-associated protein kinase 1 (Homo sapiens) (P53355 whole entry, looked up): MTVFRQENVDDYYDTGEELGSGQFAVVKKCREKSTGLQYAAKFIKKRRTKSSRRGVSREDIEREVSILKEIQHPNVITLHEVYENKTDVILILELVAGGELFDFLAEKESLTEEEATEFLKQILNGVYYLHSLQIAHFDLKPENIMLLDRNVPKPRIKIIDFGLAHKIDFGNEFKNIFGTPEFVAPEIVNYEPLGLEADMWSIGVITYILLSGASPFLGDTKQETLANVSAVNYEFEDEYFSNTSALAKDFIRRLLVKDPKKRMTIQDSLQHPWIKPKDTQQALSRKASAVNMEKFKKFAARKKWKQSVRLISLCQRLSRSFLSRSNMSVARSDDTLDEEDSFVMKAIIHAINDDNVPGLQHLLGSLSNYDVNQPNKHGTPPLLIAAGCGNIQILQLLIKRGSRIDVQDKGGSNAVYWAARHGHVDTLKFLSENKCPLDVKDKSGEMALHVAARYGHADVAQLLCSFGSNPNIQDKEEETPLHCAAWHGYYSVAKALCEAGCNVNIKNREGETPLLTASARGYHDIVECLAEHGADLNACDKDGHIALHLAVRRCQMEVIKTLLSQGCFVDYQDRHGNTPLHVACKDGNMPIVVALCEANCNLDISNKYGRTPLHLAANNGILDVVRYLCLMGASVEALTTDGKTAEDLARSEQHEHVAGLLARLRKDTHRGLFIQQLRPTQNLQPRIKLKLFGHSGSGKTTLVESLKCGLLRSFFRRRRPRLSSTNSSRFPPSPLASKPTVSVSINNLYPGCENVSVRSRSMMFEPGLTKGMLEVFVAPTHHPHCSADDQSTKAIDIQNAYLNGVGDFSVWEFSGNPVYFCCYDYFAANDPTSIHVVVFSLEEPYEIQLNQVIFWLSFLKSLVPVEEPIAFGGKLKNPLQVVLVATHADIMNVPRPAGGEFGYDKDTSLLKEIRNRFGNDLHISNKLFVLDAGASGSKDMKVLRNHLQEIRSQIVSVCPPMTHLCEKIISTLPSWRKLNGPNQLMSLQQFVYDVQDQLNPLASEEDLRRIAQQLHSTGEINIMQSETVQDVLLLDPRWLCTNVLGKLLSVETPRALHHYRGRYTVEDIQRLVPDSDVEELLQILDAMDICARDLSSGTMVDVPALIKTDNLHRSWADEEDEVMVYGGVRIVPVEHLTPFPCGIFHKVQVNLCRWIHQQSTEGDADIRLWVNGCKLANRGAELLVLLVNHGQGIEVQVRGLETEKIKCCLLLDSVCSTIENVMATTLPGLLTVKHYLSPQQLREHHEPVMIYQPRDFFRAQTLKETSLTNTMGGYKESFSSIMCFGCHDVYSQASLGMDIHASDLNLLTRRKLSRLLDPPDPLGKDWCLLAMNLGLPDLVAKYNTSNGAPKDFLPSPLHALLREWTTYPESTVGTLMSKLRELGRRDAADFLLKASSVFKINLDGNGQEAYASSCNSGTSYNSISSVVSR
Chain of Insulin-like growth factor 1 receptor (Homo sapiens) (P08069 31-736 limits assumed): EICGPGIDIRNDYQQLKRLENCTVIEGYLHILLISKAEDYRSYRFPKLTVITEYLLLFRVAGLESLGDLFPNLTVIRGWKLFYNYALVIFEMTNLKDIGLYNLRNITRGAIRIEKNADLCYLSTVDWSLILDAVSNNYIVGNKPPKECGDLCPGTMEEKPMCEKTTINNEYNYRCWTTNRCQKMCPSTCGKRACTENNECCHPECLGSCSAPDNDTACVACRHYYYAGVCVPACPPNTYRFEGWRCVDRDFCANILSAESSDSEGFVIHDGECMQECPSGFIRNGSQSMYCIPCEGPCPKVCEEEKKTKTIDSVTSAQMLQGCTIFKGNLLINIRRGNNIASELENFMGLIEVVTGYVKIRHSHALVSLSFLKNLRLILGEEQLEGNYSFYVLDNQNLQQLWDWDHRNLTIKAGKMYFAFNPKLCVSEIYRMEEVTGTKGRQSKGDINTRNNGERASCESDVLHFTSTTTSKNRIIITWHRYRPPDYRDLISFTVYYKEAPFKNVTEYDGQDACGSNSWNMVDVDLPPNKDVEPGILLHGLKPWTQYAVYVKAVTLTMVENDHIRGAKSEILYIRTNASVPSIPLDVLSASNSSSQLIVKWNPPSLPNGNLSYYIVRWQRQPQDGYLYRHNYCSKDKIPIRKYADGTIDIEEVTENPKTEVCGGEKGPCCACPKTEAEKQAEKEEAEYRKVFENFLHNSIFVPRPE
Chain of Insulin-like growth factor 1 receptor (Homo sapiens) (P08069 741-1367 limits assumed): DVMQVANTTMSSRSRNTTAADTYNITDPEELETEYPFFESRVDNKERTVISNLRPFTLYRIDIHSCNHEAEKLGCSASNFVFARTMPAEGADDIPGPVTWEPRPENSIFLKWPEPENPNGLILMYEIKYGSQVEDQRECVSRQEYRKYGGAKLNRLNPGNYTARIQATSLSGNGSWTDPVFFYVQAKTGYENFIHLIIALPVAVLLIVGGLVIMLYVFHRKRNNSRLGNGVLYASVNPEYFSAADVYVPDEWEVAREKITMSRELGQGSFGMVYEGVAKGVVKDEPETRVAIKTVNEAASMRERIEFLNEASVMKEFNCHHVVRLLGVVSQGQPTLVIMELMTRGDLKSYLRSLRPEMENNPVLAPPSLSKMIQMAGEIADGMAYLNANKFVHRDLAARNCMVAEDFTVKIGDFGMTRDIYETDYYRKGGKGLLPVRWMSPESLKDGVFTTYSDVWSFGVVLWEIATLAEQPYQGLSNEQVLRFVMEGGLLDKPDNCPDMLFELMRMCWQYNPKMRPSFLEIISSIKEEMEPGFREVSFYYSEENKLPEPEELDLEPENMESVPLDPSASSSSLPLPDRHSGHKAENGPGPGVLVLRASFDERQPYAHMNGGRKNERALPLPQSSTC

For `CCCCCCNc1ncnc2c1ncn2[C@@H]1O[C@H](COS(N)(=O)=O)[C@@H](O)[C@H]1O`, the Activity in [1] came out at 100%; in assay [3], 88.5%; in assay [4], 101%; in [5], 109%; in assay [11], 114%; in assay [13], 102%. Also, the Activity in assay [14] amounted to 98.9%; in assay [15] it was 99.3%; in assay [16], 123%. Also, it took 160 nM to reach a half-maximal effect in the assay with K562 [2] (EC50). The inhibition entry (in the assay listed under Homo sapiens [6]; in assay [7]; in the assay filed under Homo sapiens [9]; in the assay on K562 [12]; in [18]) was “Active” throughout. In addition, the inhibition (as a rule, the relative decrease from the control value, in per cent) in the assay filed under Homo sapiens [8] is more than 70%. The inhibition result in assay [10] was “inactive”. Also, the IC50 (usually the concentration that inhibits the measured activity by half) in assay [17] is less than 10 nM.

Source of the values: ChEMBL document CHEMBL2016531, “Identification of NAE Inhibitors Exhibiting Potent Activity in Leukemia Cells: Exploring the Structural Determinants of NAE Specificity” (ACS Med Chem Lett, 2011).
